Measured values: ChEMBL document CHEMBL3758104, “Reinvestigating Old Pharmacophores: Are 4-Aminoquinolines and Tetraoxanes Potential Two-Stage Antimalarials?” (J Med Chem, 2016)
Active and inactive are the calls of the source. No cut-off for these calls is given here.

Legend:
Mus musculus [1] = assay: Toxicity in Plasmodium berghei ANKA infected C57Bl6 mouse at 160 mg/kg/day, po administered for 3 days measured 2 times a day for 31 days; type: organism-based; conditions: in vivo, 744 h
Mus musculus [2] = assay: Toxicity in Plasmodium berghei ANKA infected C57Bl6 mouse at 80 mg/kg/day, po administered for 3 days measured 2 times a day for 31 days; type: organism-based; conditions: in vivo, 744 h
Plasmodium berghei [3] = assay: Antimalarial activity against Plasmodium berghei ANKA infected in C57Bl6 mouse at 80 mg/kg/day, po measured on day 3 to 5 by Thompson test; type: functional
Plasmodium berghei [4] = assay: Antimalarial activity against Plasmodium berghei ANKA infected in C57Bl6 mouse assessed as increase in cure rate at 80 mg/kg/day, po administered for day 3 to 5 by Thompson test; type: functional, organism-based
How it was run: (§1)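 Modified Thompson test: C57Bl6 female mice inoculated intraperitoneally on day 0 with 1×10^6 P. berghei ANKA-infected erythrocytes; compound suspended in 0.5% hydroxyethylcellulose–0.1% Tween 80, given orally once daily on days 3, 4 and 5 post infection. Parasitemia by Giemsa-stained thin tail-blood smears on days 0, 3, 6, 10, 13, 17, 20, 24, 27, 31. Cure = survival without parasitemia to day 31.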

Plasmodium berghei [5] = assay: Antimalarial activity against Plasmodium berghei ANKA infected in C57Bl6 mouse assessed as increase in survival rate at 80 mg/kg/day, po administered for day 3 to 5 by Thompson test; type: functional, organism-based; how it was run: as §1
Plasmodium falciparum [6] = assay: Antimalarial activity against 4th to 5th gametocyte stage of Plasmodium falciparum 3D7elo1-pfs16-CBG99 assessed as inhibition of gametocyte viability by luciferase reporter gene assay; type: functional, organism-based
How it was run: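 Stage IV–V gametocytes of luciferase-expressing 3D7elo1-pfs16-CBG99 strain (CBG99 under pfs16 promoter); luciferase activity as viability read-out. Viability = 100×(treated−blank)/(untreated−blank), blank = 100 nM epoxomicin-treated sample. Epoxomicin and dihydroartemisinin as positive controls. IC50 from nonlinear regression of dose–response; mean of three experiments in duplicate.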

Plasmodium berghei [7] = assay: Antimalarial activity against sporozoite stage of Plasmodium berghei ANKA infected in C57BL/6J mouse assessed as reduction in liver parasite load at 50 mg/kg/, po administered for 3 days measured after 48 hrs by qRT-PCR analysis relative to control; type: functional; design: scale not given: the % may be the effect or the level left
How it was run: (§2)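 C57BL/6J mice, five per group, infected iv with luciferase-expressing P. berghei ANKA sporozoites. Compound given by oral gavage in DMSO + sunflower oil 24 h before, at, and 24 h after infection; controls got vehicle. Liver load measured 48 h post-infection by qRT-PCR of P. berghei 18S rRNA normalised to mouse Hprt, as % of controls; mean of two independent experiments.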

Plasmodium berghei [8] = assay: Antimalarial activity against sporozoite stage of Plasmodium berghei ANKA infected in C57BL/6J mouse assessed as reduction in liver parasite load at 100 mg/kg/, po administered for 3 days measured after 48 hrs by qRT-PCR analysis relative to control; type: functional; design: scale not given: the % may be the effect or the level left; how it was run: as §2
Plasmodium berghei [9] = assay: Antimalarial activity against sporozoite stage of Plasmodium berghei infected in human Huh7 cells assessed as inhibition of parasite infection pre-incubated for 24 hrs followed by parasite infection measured after 48 hrs by bioluminescence assay; type: functional, organism-based; conditions: Huh-7
[10] = Selectivity ratio of IC50 for IV to V gametocyte stage of Plasmodium falciparum 3D7elo1-pfs16-CBG99 to IC50 for sporozoite stage of Plasmodium berghei infected in human Huh7; type: functional, Huh-7
Plasmodium berghei [11] = assay: Antimalarial activity against sporozoite stage of Plasmodium berghei infected in human Huh7 cells assessed as remaining parasite infection at 5 uM pre-incubated for 24 hrs followed by parasite infection measured after 48 hrs by bioluminescence assay; conditions: Huh-7
[12] = Half life in human liver microsomes at 1 uM by LC-MS/MS analysis; type: ADME
HepG2 = assay: Cytotoxicity against human HepG2 cells after 48 hrs by MTT assay; type: cell-based; conditions: HepG2, 48 h
Plasmodium berghei [13] = assay: Antimalarial activity against Plasmodium berghei ANKA infected in C57Bl6 mouse assessed as reduction of parasitemia at 160 mg/kg/day, po administered for day 3 to 5 measured on day 6 to 14 by Thompson test; type: functional, organism-based; how it was run: as §1
Plasmodium falciparum [14] = assay: Antimalarial activity against chloroquine-susceptible Plasmodium falciparum D6 after 48 hrs by [3H]hypoxanthine incorporation assay; type: functional, organism-based
How it was run: (§3)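 P. falciparum D6 (Sierra I/UNC clone), W2 (Indochina I clone), TM91C235 (South-East Asian clone) cultured with compound; growth inhibition by [3H]hypoxanthine incorporation (modified Desjardins/Milhous method). Chloroquine, mefloquine, artemisinin as positive controls. IC50 in nM; technical triplicates, curve fits R2 0.96–1.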

Plasmodium falciparum [15] = assay: Antimalarial activity against mutidrug resistant Plasmodium falciparum TM91C235 after 48 hrs by [3H]hypoxanthine incorporation assay; type: functional, organism-based; how it was run: as §3
Plasmodium falciparum [16] = assay: Antimalarial activity against chloroquine-resistant Plasmodium falciparum W2 after 48 hrs by [3H]hypoxanthine incorporation assay; type: functional, organism-based; how it was run: as §3
[17] = Half life in mouse liver microsomes at 1 uM by LC-MS/MS analysis; type: ADME
[18] = Selectivity index, ratio of IC50 for human HepG2 cells to IC50 for chloroquine susceptible Plasmodium falciparum D6; type: toxicity, cell-based; conditions: read-out: Ratio IC50
Plasmodium berghei [19] = assay: Antimalarial activity against Plasmodium berghei ANKA infected in C57Bl6 mouse at 160 mg/kg/day, po measured on day 3 to 5 by Thompson test; type: functional

Fc1ccc2scc(CNCCCNc3ccnc4cc(Cl)ccc34)c2c1
Activity (Mus musculus [1]): Toxic
Activity (Mus musculus [2]): Non-toxic
MST (Plasmodium berghei [3]): 14 days
Activity (Plasmodium berghei [4]): inactive
Activity (Plasmodium berghei [5]): inactive

CCCNC(=O)CCC(C)[C@H]1CC[C@H]2[C@@H]3[C@H](OC(C)=O)C[C@@H]4CC5(CC[C@]4(C)[C@H]3C[C@H](OC(C)=O)[C@]12C)OOC1(CCCCC1)OO5 (some centres not stated)
IC50 (Plasmodium falciparum [6]): 1160 nM
Activity (Plasmodium berghei [7]): 60%
Activity (Plasmodium berghei [8]): 91%
IC50 (Plasmodium berghei [9]): 330 nM
Ratio IC50 [10]: 3.5
% infection at 5 µM (Plasmodium berghei [11]): 0.55%

CC(CCCNCCC12CC3CC(CC(C3)C1)C2)Nc1ccnc2cc(Cl)ccc12 (configuration not stated)
half-life at 1 µM [12]: 1 h
IC50 (HepG2): 13300 nM
Activity (Plasmodium berghei [13]): Active
IC50 (Plasmodium falciparum [14]): 7 nM
IC50 (Plasmodium falciparum [15]): 14 nM
IC50 (Plasmodium falciparum [16]): 26 nM
half-life at 1 µM [17]: 1 h
selectivity ratio [18]: 1900
Activity (Mus musculus [1]): Non-toxic
MST (Plasmodium berghei [19]): 21.4 days

CC[C@H](C)[C@H](NC(=O)[C@H]([C@@H](C)CC)N(C)C(C)=O)C(=O)N[C@H](C(=O)N[C@@H](CC(C)C)C(=O)[C@@]1(C)CO1)[C@@H](C)O [EPOXOMYCIN]
IC50 (Plasmodium falciparum [6]): 11.8 nM
